Measurements: PMC5474308 (Biochimica et biophysica acta, 2015)
Like-named read-outs stand apart in the source and are kept apart here. Values belong to the compound of their own block, whether it stands above or below them. Ends that are not written are not given here.

What was measured:
[1] = test system: PAK2 (pT402) in pancreatic acini; assay: PAK2 T402 phosphorylation after stimulation by secretagogues and growth factors; format: cell-based, rat; conditions: for PAK2 activation (abstract, words): rat pancreatic acini; for T402 PAK2 phosphorylation by growth factors, % of control: EGF 10 nM 5 min, bFGF 100 ng/ml 5 min, PDGF 100 ng/ml 10 min (p<0.05), insulin 1 μM 10 min (p=0.08), 5 independent experiments; for effect on phosphorylation of (T402) PAK2: VIP 10 nM, secretin 10 nM, endothelin 1 10 nM, 1 min; for effect of growth factors on PAK2 threonine 402 phosphorylation: IGF-1 100 nM 10 min, HGF 1 nM 10 min, insulin 1 μM 10 min
[2] = test system: PAK2 (pT402) in pancreatic acini; assay: Time course of CCK and EGF stimulation of PAK2 T402 phosphorylation; format: cell-based, rat; conditions: for T402 PAK2 phosphorylation at 1 minute: 1 min; for T402 PAK2 phosphorylation at 1 minute / duration of increase in phospho-T402 PAK2 / time of maximum T402 PAK2 phosphorylation: CCK 100 nM or EGF 10 nM
[3] = test system: rat pancreatic acinar cells (amylase release); assay: Effect of PAK2 inhibition on amylase release; format: cell-based; conditions: for Amylase secretion (% total), inhibitor with CCK 0.01 nM: 40 μM inhibitor/analogue + CCK 0.01 nM, CCK alone 11.9 ± 2.2; for Amylase secretion (% total), inhibitor with CCK 0.01 nM / Amylase secretion (% total), inhibitor with CCK 0.1 nM / Amylase secretion (% total), inhibitor with bombesin / Amylase secretion (% total), inhibitor without secretagogue / Amylase secretion (% total), no inhibitor: 30 min; for Amylase secretion (% total), inhibitor with CCK 0.1 nM: 40 μM inhibitor/analogue + CCK 0.1 nM, CCK alone 15.7 ± 0.4; for Amylase secretion (% total), inhibitor with bombesin: 40 μM inhibitor/analogue + bombesin 10 nM, bombesin alone 15.2 ± 0.8; for Amylase secretion (% total), inhibitor without secretagogue: 40 μM inhibitor/analogue, no secretagogue; for Amylase secretion (% total), no inhibitor: 5–10 experiments, untreated 3.8 ± 0.3, p<0.05 vs control
Summary of the method: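 Secretagogues were CCK (0.01 or 0.1 nM) or bombesin (10 nM). Amylase released over a 30 min incubation was measured with Phadebas reagent and expressed as % of total cellular amylase. Means of 5–10 experiments.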

[4] = test system: CCK1 / CCK2 receptors in pancreatic acini (pT402 PAK2); format: cell-based, rat; conditions: gastrin (CCKB agonist) 10 nM, A71378 (CCKA receptor agonist) 30 nM, 1 min
[5] = test system: PAK2 (pT402) in pancreatic acini; format: cell-based, rat
[6] = test system: ERK1/2 (p42/44) in pancreatic acini; assay: Effect of PAK2 inhibition on ERK1/2; format: cell-based, rat
[7] = test system: PAK2 (pT402) in pancreatic acini; format: cell-based, rat; conditions: for PAK2 inhibition: IPA-3 40 μM, 15 min
[8] = test system: PAK2 (pT402) in pancreatic acini; assay: Effect of post-receptor stimulants on T402 PAK2 phosphorylation; format: cell-based, rat; conditions: 1 μM each, 5 min
[9] = test system: PAK2 (pT402) in pancreatic acini; assay: Dose-response effect of CCK and CCK-JMV on T402 PAK2 phosphorylation; format: cell-based, rat; conditions: 3 min
Summary of the method: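 Rat pancreatic acini were dispersed by collagenase and pre-incubated 2 h at 37 °C in HEPES-buffered (pH 7.45) standard incubation solution. They were then exposed for 3 min to graded concentrations of CCK or the test peptide, and lysed. Read-out was pT402 PAK2 western blot with total PAK2 as loading control, by chemiluminescence densitometry. Values are % of 100 nM CCK response; n=5; EC50 by curve fitting.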

Compound: CCCCCCCCCCCCCC(=O)O[C@@H]1[C@@H](C)[C@@]2(O)[C@@H](C=C(CO)C[C@]3(O)C(=O)C(C)=C[C@@H]23)[C@@H]2C(C)(C)[C@]12OC(C)=O [TPA, 12-O-tetradecanoylphorbol-13-acetate]
PAK2 activation (abstract, words) [1]: activated

Compound: Epidermal growth factor [EGF]
T402 PAK2 phosphorylation at 1 minute ([2]; mean ± S.E. of 5 experiments): 300±30 % of control
duration of increase in phospho-T402 PAK2 [2]: ≤ 3 min
time of maximum T402 PAK2 phosphorylation [2]: 1 min
T402 PAK2 phosphorylation by growth factors, % of control [1]: 195±28 of control
PAK2 activation (abstract, words) [1]: activated

Compound: Oc1ccc2cc(SSc3ccc4cc(O)ccc4c3)ccc2c1 [Pir 3,5, 6,6′-Dithiodi-2-naphthtol]
Amylase secretion (% total), inhibitor with CCK 0.01 nM [3]: 12.6 ± 0.8 % total
Amylase secretion (% total), inhibitor with CCK 0.1 nM [3]: 14.7± 1.0 % total
Amylase secretion (% total), inhibitor with bombesin [3]: 14.4 ± 1.2 % total
Amylase secretion (% total), inhibitor without secretagogue [3]: 4.3 ± 0.9 % total
effect on stimulated enzyme secretion ([3]; Pir3,5 40 μM, CCK or bombesin): had no effect on stimulated enzyme secretion

Compound: C[N+](C)(C)CCOC(N)=O [carbachol]
PAK2 activation (abstract, words) [1]: activated

Compound: basic fibroblast growth factor [bFGF]
T402 PAK2 phosphorylation by growth factors, % of control [1]: 228±37 of control
PAK2 activation (abstract, words) [1]: activated

Compound: gastrin
effect of selective receptor agonist on pT402 PAK2 phosphorylation [4]: did not produce any increase in pT402 PAK2 phosphorylation

Compound: platelet-derived growth factor [PDGF]
T402 PAK2 phosphorylation by growth factors, % of control [1]: 240±44 of control
PAK2 activation (abstract, words) [1]: activated

Compound: bombesin: pancreatic secretagogue that activates phospholipase C
Amylase secretion (% total), no inhibitor ([3]; bombesin 10 nM): 15.2 ± 0.8 % total
PAK2 activation (abstract, words) [1]: activated

Compound: CN(C)CCCn1cc(C2=C(c3c[nH]c4ccccc34)C(=O)NC2=O)c2ccccc21 [GFX]
TPA-induced pT402 PAK2 phosphorylation after pretreatment ([5]; pretreatment GF109203X 5 μM 1 h, then TPA 1 μM 5 min, TPA alone 319±45): 100±26 % of control

Compound: Endothelin-1: interacts with ET-1 and ET-3 receptors in the pancreatic acinar cell (CSCSSLMDKECVYFCHLDIIW; ends and bridges not checked; cysteine pairing not given here; UniProt P05305 53-73, looked up)
effect on phosphorylation of (T402) PAK2 [1]: did not produce any effect upon T402 PAK2 phosphorylation

PAK2 inhibition [7]: 70%
PAK2 inhibition ([7]; listed as IPA3): approximately 70%
basal pT402 PAK2 phosphorylation with inhibitor ([7]; PP2 10 μM 1 h or IPA-3 40 μM 15 min, no stimulant): 32±6 % of control
effect on CCK-activation of PAK2 (abstract, words) ([7]; rat pancreatic acini): partially inhibited
Compound: Oc1ccc2ccccc2c1SSc1c(O)ccc2ccccc12 [IPA-3, 1,1′-Dithiodi-2-naphthtol]
reduction of bombesin-induced increase in amylase release ([3]; 40 μM IPA3, bombesin 10 nM): 55 % of the maximal bombesin-induced stimulation
reduction of CCK-induced increase in amylase release ([3]; 40 μM IPA3, both concentrations of CCK (0.01, 0.1 nM)): 63 % of maximal CCK stimulation
Amylase secretion (% total), inhibitor with CCK 0.01 nM [3]: 7.5 ± 1.3ˆ % total
Amylase secretion (% total), inhibitor with CCK 0.1 nM [3]: 9.6 ± 0.6ˆ % total
Amylase secretion (% total), inhibitor with bombesin [3]: 10.3± 0.9ˆ % total
Amylase secretion (% total), inhibitor without secretagogue [3]: 5.2 ± 0.5 % total
effect on amylase release induced by CCK or bombesin (abstract, words) ([3]; rat pancreatic acini): reduced
CCK induced phosphorylation of p42/44 with inhibitor ([6]; IPA-3 40 μM, then CCK 0.3 nM, p<0.05): 64±4 % of CCK 0.3 nM alone
effect on CCK-induced ERK1/2 activation (abstract, words) ([6]; rat pancreatic acini): reduced

Compound: CNc1ccc2oc(C[C@H]3O[C@@]4(CC[C@H]3C)O[C@H]([C@H](C)C(=O)c3ccc[nH]3)[C@H](C)C[C@H]4C)nc2c1C(=O)O [A23187]
effect on PAK2 phosphorylation [8]: have no effect on PAK2

Compound: vasoactive intestinal peptide (HSDAVFTDNYTRLRKQMAVKKYLNSILN; ends and bridges not checked; UniProt P01282 125-152, looked up) [VIP]
effect on phosphorylation of (T402) PAK2 [1]: did not increase phosphorylation of (T402) PAK2

Compound: insulin-like growth factor 1 [IGF-1]
effect of growth factors on PAK2 threonine 402 phosphorylation [1]: had no effect

Compound: COOH-terminal octapeptide of cholecystokinin [CCK]
T402 PAK2 phosphorylation at 1 minute ([2]; mean ± S.E. of 5 experiments): 275±17 % of control
T402 PAK2 phosphorylation at 3 min ([2]; 3 min, CCK 100 nM, mean ± S.E. of 5 experiments, p<0.05): 298±26 % of control
duration of increase in phospho-T402 PAK2 [2]: over 15 min
time of maximum T402 PAK2 phosphorylation [2]: 3 min
subsequent partial decrease of PAK2 activation after rapid increase ([2]; CCK 100 nM, sustained over time): 40%
increase in amylase release ([3]; 0.01 nM CCK): 313±57%
increase in amylase release ([3]; 0.1 nM CCK): 413±11%
Amylase secretion (% total), no inhibitor ([3]; CCK 0.01 nM): 11.9 ± 2.2 % total
Amylase secretion (% total), no inhibitor ([3]; CCK 0.1 nM): 15.7 ± 0.4 % total
PKC-independent activation of PAK2 that was also PLC-independent ([5]; CCK1 receptor stimulation): 40%
maximal stimulation of T402 PAK2 phosphorylation ([9]; 100 nM CCK): 452±70 % of control
concentration at which increase in T402 PAK2 phosphorylation is detectable [9]: 10 pM
concentration of maximal stimulation of T402 PAK2 phosphorylation [9]: 100 nM
PAK2 activation (abstract, words) [1]: activated

Compound: secretin: gastrointestinal hormone activating adenylate cyclase
effect on phosphorylation of (T402) PAK2 [1]: did not increase phosphorylation of (T402) PAK2

Compound: hepatocyte growth factor [HGF]
effect of growth factors on PAK2 threonine 402 phosphorylation [1]: had no effect

Compound: Insulin: pancreatic growth factor
T402 PAK2 phosphorylation by growth factors, % of control [1]: 210±44 of control
effect of growth factors on PAK2 threonine 402 phosphorylation [1]: did not quite reach statistical significance
